# Reference: paper PMC3071016 (Biochimica et biophysica acta, 2010)
# Numbering of substitutions follows the chain as printed. Marks after values point to notes of the source that are not given here. Starred links: 1 amine or outer side, 2 acyl side, 3 side chain; linkers in the order of their positions; H or OH if unused. Non-standard residues stand in square brackets, D forms with d. Residues, ends and D or L forms follow the SMILES beside them. *: point of attachment. X2 = CN(C)c1ccc2c(-c3ccc(C(=O)*)cc3C(=O)[O-])c3ccc(=[N+](C)C)cc-3oc2c1; Isoquinoline5sulfonyl = O=S(=O)(c1cccc2cnccc12)*; X1 = O=C(CCCCCNCCN[*:1])[*:2]
# Experiments:
# PKGIα [1] = target: T1, PKGIα (Homo sapiens, UniProt Q13976); test: FA displacement assay; type: binding; conditions: for log IC50, PKGIα, FA (displacement): displacement of ARC-1059 (2 nM) from PKGIα (4 nM), cGMP 1 μM, logarithm of IC50
# T1 sequence (Q13976 1-671): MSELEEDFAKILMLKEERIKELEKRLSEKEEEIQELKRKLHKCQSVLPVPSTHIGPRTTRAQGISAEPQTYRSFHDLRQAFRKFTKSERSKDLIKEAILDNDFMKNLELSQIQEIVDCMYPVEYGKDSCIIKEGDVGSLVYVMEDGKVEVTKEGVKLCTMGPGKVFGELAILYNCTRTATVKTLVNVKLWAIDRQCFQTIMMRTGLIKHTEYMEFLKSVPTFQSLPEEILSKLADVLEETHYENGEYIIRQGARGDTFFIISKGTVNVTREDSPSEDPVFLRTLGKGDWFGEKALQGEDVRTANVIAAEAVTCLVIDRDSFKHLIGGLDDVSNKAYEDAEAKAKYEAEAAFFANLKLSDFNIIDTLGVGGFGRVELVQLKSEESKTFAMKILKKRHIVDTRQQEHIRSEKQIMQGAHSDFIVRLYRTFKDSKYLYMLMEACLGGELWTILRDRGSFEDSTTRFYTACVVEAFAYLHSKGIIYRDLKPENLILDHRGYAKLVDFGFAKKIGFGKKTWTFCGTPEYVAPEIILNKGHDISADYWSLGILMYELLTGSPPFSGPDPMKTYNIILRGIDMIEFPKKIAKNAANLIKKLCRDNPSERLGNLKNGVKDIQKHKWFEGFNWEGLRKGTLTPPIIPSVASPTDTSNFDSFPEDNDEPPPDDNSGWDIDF
# PKGIα [2] = target: T2, PKGIα (Bos taurus, UniProt P00516); test: FI displacement assay; type: binding, bovine
# T2 sequence (P00516 1-671): T1 sequence (Q13976 1-671) with T265K, S275N
# PKGIα [3] = target: T2, PKGIα; test: Radioactive inhibition assay; type: biochemical, bovine
# PKGIα [4] = conditions: reported in the literature; cited from earlier work
# PKAc = PKAc (Homo sapiens, UniProt P17612); conditions: 100 μM ATP and 30 μM TAMRA-Kemptide substrate; logarithm of IC50; cited from earlier work
# [5] = tested on: vascular smooth muscle cells in intact cerebral arteries; test: Fluorescence imaging of vascular smooth muscle cells in intact arteries; type: cell-based, rat
# Method in brief: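 Isolated intact rat cerebral arteries incubated at room temperature in Hepes buffer with the TAMRA-labelled test compound (100 nM, 1 μM or 10 μM) for 20, 40 or 60 min, then washed 3 times. Imaged by confocal scanning laser microscopy at 20× and 40×, with TAMRA excited at 568 nm (krypton–argon laser). Fluorescein-labelled reference peptide (2 μM) with TOTO-3 nuclear stain (488/647 nm excitation) used as reference.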
# PKGIα [6] = target: T1, PKGIα; test: FA direct binding assay; conditions: addition of cGMP in the absence of Mg2+
smiles,measurement,setting,value
COC(=O)[C@@]1(OC)C[C@H]2O[C@]1(C)n1c3ccccc3c3c4c(c5c6ccccc6n2c5c31)C(=O)N(C)C4 [KT-5823],displacement of ARC-1059 from its complex with PKGIα,PKGIα [1]; assay format not stated,failed to displace ARC-1059
CSCC[C@H](NC(=O)[C@H](C)NC(=O)[C@H](CC(C)C)NC(=O)[C@H](C)NC(=O)[C@H](CCCCN)NC(=O)[C@H](CCCCN)NC(=O)[C@H](CCCNC(=N)N)NC(=O)[C@H](CCCCN)NC(=O)[C@H](C)NC(=O)[C@H](CCC(N)=O)NC(=O)[C@@H](N)[C@@H](C)O)C(=O)N[C@@H](C)C(N)=O [WW21],IC50,PKGIα [2],251000 nM
Nc1ncnc2c1ncn2[C@@H]1O[C@H](COP(=O)(O)OP(=O)(O)OP(=O)(O)O)[C@@H](O)[C@H]1O [ATP],Km,PKGIα [3]; PKGIα-catalysed phosphorylation,20 µM
same,"log IC50, PKGIα, FA (displacement)",PKGIα [1],−2.02 (0.33)
NCCNS(=O)(=O)c1cccc2cnccc12 [H9],Ki,PKGIα [4],870 nM
same,"log IC50, PKGIα, Inhibition","PKGIα [3]; 100 μM ATP and 11 μM TQAKRKKSLAMA substrate, presence of cGMP, logarithm of IC50",−6.85 (0.02)
same,IC50,"PKGIα [3]; read-out: inhibition IC50, 100 μM ATP, 11 μM substrate peptide, presence of cGMP",141 nM
same,"log IC50, PKAc, Inhibition",PKAc,−5.43 ^b [36]
"O=S(=O)(NCCNCC=Cc1ccc(Br)cc1)c1cccc2cnccc12 [H89, N-[2-(p-bromocinnamylamino)ethyl]-5-isoquinoline-sulfonamide]",Ki,PKGIα [4],480 nM
same,IC50,PKGIα [2],1100 nM
same,IC50,PKGIα [1],3020 nM
"CN(C)c1ccc2c(-c3ccc(C(=O)NCCCC[C@@H](NC(=O)[C@@H](CCCNC(=N)N)NC(=O)[C@@H](CCCNC(=N)N)NC(=O)[C@@H](CCCNC(=N)N)NC(=O)[C@@H](CCCNC(=N)N)NC(=O)[C@@H](CCCNC(=N)N)NC(=O)[C@@H](CCCNC(=N)N)NC(=O)CCCCCNCCNS(=O)(=O)c4cccc5cnccc45)C(N)=O)cc3C(=O)[O-])c3ccc(=[N+](C)C)cc-3oc2c1 [ARC-1059, H9-Hex-(D-Arg)6-[D-Lys(TAMRA)]-NH2] (Isoquinoline5sulfonyl-[X1][dR][dR][dR][dR][dR][dR][dK](X2)-NH2)","internalization in smooth muscle tissue, concentration dependence","[5]; 100 nM, 1 μM or 10 μM",not well observable at concentrations lower than 1 μM
same,incubation time after which internalization into tissue cells was observable,"[5]; 10 μM, nucleus not yet stained",20 min
same,internalization into vascular smooth muscle cells,"[5]; intact pial arteries from rat brain, incubation 20, 40 or 60 min at room temperature",internalized into vascular smooth muscle cells
same,increase of affinity towards PKGIα by addition of cGMP,PKGIα [6],8 fold
Nc1ncnc2c1ncn2[C@@H]1O[C@H](COP(=O)(O)OP(=O)([O-])OP(=O)([O-])O)[C@@H](O)[C@H]1O.[Mg+2] [MgATP],"log IC50, PKGIα, FA (displacement)",PKGIα [1],−2.35 (0.08)
